Data: ChEMBL document CHEMBL2163220 (J Med Chem, 2012)
pIC50: −log10 of the molar value. Active and inactive are the calls of the source. No cut-off for these calls is given here.

Assays:
[1] = Cytotoxicity against human C4-2B cells incubated for 72 hrs by MTT assay; type: functional, cell-based; conditions: LNCaP C4-2B
In short: (§1)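 MTT assay run across a panel of prostate cancer cell lines.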

CWR22R = assay: Cytotoxicity against human 22Rv1 cells incubated for 72 hrs by MTT assay; type: functional, cell-based; conditions: 22Rv1, 72 h; in short: as §1
PC-3 [2] = assay: Cytotoxicity against human PC3 cells incubated for 72 hrs by MTT assay; type: functional, cell-based; conditions: PC-3, 72 h; in short: as §1
LNCaP [3] = assay: Cytotoxicity against human LNCAP cells incubated for 72 hrs by MTT assay; type: functional, cell-based; in short: as §1
[4] = molecular target: T1, Androgen receptor (Homo sapiens) (UniProt P10275); assay: Antagonist activity at androgen receptor in human LNCaP cells assessed as reduction in DHT-induced PSA expression by luciferase reporter gene assay; type: functional, cell-based
T1 sequence (whole entry): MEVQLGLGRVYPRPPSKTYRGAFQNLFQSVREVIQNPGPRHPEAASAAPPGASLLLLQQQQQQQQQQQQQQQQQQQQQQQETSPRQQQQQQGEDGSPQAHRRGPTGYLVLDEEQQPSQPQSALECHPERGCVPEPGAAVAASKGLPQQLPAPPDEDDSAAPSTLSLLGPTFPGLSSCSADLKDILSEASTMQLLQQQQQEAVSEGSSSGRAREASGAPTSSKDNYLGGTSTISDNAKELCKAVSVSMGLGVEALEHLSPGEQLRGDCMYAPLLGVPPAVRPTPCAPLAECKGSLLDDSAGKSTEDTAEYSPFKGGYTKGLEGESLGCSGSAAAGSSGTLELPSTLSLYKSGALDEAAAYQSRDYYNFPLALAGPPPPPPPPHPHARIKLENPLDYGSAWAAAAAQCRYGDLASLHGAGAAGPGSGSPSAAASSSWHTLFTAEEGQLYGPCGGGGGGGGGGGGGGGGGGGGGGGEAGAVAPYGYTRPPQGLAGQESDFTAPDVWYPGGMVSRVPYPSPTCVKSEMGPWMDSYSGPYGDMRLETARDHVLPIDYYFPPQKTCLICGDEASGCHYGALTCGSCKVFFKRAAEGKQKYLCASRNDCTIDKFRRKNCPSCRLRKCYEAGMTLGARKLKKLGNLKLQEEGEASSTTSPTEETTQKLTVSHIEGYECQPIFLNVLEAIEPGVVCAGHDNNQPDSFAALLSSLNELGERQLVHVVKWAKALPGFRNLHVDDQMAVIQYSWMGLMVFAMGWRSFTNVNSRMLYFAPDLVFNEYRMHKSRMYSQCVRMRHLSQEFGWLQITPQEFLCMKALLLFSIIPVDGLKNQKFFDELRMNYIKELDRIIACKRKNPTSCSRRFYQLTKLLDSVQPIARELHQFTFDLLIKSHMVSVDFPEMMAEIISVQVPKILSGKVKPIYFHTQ
In short: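 LNCaP cells carrying a PSA-luc reporter were treated with compound at 1 and 2.5 μM in the presence of 1 nM DHT. Fold suppression was calculated relative to 1 nM DHT alone. Run in triplicate.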

[5] = molecular target: T1, Androgen receptor (Homo sapiens); assay: Antagonist activity at androgen receptor in human LNCaP cells assessed as increase in Maspin promoter activity by luciferase reporter gene assay; type: functional, cell-based
In short: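 LNCaP cells carrying a maspin promoter-luciferase reporter were treated with compound and read by luciferase activity, in triplicate.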

PC-3 [6] = assay: Antagonist activity at androgen receptor ARv7 mutant lacking ligand binding domain expressed in human PC3 cells assessed as reduction in DHT-induced receptor transactivation at 1 uM by luciferase reporter gene assay; type: cell-based
In short: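 AR-v7 (lacks LBD), MMTV-Luc and pRL-TK (Renilla) plasmids transiently transfected into PC-3 cells; cells treated with DMSO vehicle, 0.1 nM DHT, or test compound at 1 μM; transactivation read as luciferase activity (relative luciferase units).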

[7] = molecular target: T1, Androgen receptor (Homo sapiens); assay: Antagonist activity at androgen receptor in human PC3 cells assessed as increase in Maspin promoter activity at 5 uM by luciferase reporter gene assay; type: functional, cell-based; conditions: PC-3
In short: (§2)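 PC-3 cells were transfected with maspin-luc, with or without cotransfected AR. Cells were exposed to DMSO vehicle or compound at 2.5 and 5 μM. Luciferase activity was measured in triplicate.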

PC-3 [8] = assay: Effect on in Maspin expression in human PC3 cells deficient in wild type androgen receptor at 5 uM by luciferase reporter gene assay; type: functional, cell-based; in short: as §2
[9] = molecular target: T1, Androgen receptor (Homo sapiens); assay: Antagonist activity at androgen receptor in human LNCaP cells assessed as increase in Maspin protein expression at 1 to 5 uM incubated for 24 hrs by Western blotting
LNCaP [10] = assay: Induction of apoptosis in human LNCAP cells assessed as caspase-3 activation incubated for 24 hrs by Western blotting; type: functional, cell-based
In short: (§3)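 LNCaP cells in complete medium were exposed to DMSO or compound at 1, 2.5 and 5 μM for 24 h. Western blot measured AR, maspin, caspase-3 activation and PARP cleavage, with β-actin as loading control.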

[11] = molecular target: T1, Androgen receptor (Homo sapiens); assay: Antagonist activity at androgen receptor in human PC3 cells assessed as increase in Maspin promoter activity at 2.5 uM by luciferase reporter gene assay; type: functional, cell-based; conditions: PC-3; in short: as §2
LNCaP [12] = assay: Reduction in androgen receptor protein expression in human LNCAP cells incubated for 24 hrs by Western blotting; type: functional, cell-based; in short: as §3
LNCaP [13] = assay: Induction of apoptosis in human LNCAP cells assessed as PARP cleavage activation incubated for 24 hrs by Western blotting; type: functional, cell-based; in short: as §3
PC-3 [14] = assay: Effect on in Maspin expression in human PC3 cells deficient in wild type androgen receptor at 2.5 uM by luciferase reporter gene assay; type: functional, cell-based; in short: as §2

Row | SMILES | pIC50 [1] | pIC50 (CWR22R) | pIC50 (PC-3 [2]) | pIC50 (LNCaP [3]) | Activity [4] | Activity [5] | other results
1 | Cc1coc2c1C(=O)C(=O)c1c-2ccc2c1CCC(C)C2 (stereo unspecified) | 6.15 | < 4.70 | 5.60 | 5.46 | – | – | –
2 | Cc1coc2c1C(=O)C(=O)c1c-2ccc2c1CCCCC2 | 5.74 | < 4.70 | 5.20 | 5.44 | – | – | –
3 | Cc1coc2c1C(=O)C(=O)c1c-2ccc2c1COCC2 | 7.00 | 5.82 | 5.68 | 5.62 | – | – | –
4 | Cc1coc2c1C(=O)C(=O)c1c-2ccc2c1CCCC2C (stereo unspecified) | 6.40 | 4.93 | 5.92 | 5.92 | – | – | –
5 | Cc1coc2c1C(=O)C(=O)c1c-2ccc2c1CC(C)(C)CC2 | 5.92 | 5.49 | 5.44 | 5.49 | Dose-dependent effect | Dose-dependent effect | –
6 | Cc1coc2c1C(=O)C(=O)c1c-2ccc2c1CCCC2 | 7.00 | 4.87 | 5.92 | 6.22 | Dose-dependent effect | Dose-dependent effect | –
7 | Cc1coc2c1C(=O)C(=O)c1c-2ccc2c1CCC2(C)C | 6.40 | 5.12 | 5.62 | 6.00 | – | – | –
8 | Cc1coc2c1C(=O)C(=O)c1c-2ccc2c1CC(C)CC2 (stereo unspecified) | 6.52 | 5.09 | 5.72 | 5.77 | – | – | –
9 | CC(O)(CS(=O)(=O)c1ccc(F)cc1)C(=O)Nc1ccc(C#N)c(C(F)(F)F)c1 (stereo unspecified) | – | – | – | – | – | – | Activity (PC-3 [6]): inactive
10 | Cc1coc2c1C(=O)C(=O)c1c-2ccc2c1CCC(C)(C)C2 | 6.30 | 5.06 | 6.05 | 6.15 | Dose-dependent effect | Dose-dependent effect | Activity [7]: Active; Activity (PC-3 [8]): inactive; Activity [9]: Active; Activity (LNCaP [10]): Dose-dependent effect; Activity [11]: Active; Activity (LNCaP [12]): Dose-dependent effect; Activity (LNCaP [13]): Dose-dependent effect; Activity (PC-3 [14]): inactive
